Measured values: ChEMBL document CHEMBL1781933, “Neurosteroid analogues. 16. A new explanation for the lack of anesthetic effects of δ(16)-alphaxalone and identification of a δ(17(20)) analogue with potent anesthetic activity” (J Med Chem, 2011)
Activity calls are given as the source filed them. No cut-off for these calls is given here.

Tests used:
Xenopus laevis [1] = assay: Anesthetic effect on Xenopus laevis tadpole assessed as loss of swimming reflex; format: functional, organism-based
Method in brief: (§1)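 Xenopus tadpoles were exposed to steroid at five or more concentrations, with 10 or more animals per concentration. Loss of righting or swimming reflex was scored. EC50 and Hill coefficient were fitted from the dose–response curves; mean ± SEM.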

Xenopus laevis [2] = assay: Anesthetic effect on Xenopus laevis tadpole assessed as loss of swimming reflex at 3 uM; format: functional, organism-based
Oocyte [3] = assay: Activity at rat GABA-A receptor alpha1beta2gamma2L expressed in Xenopus oocytes assessed as potentiation of GABA-induced chloride current at 10 uM by electrophysiological Method relative to control; format: cell-based
Method in brief: (§2)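 Oocytes expressing rat α1β2γ2L GABA-A receptors were recorded whole-cell. Compound at 0.1, 1 or 10 µM was co-applied with 2 µM GABA. Response is the current ratio with/without compound. At least four different oocytes per concentration; mean ± SEM.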

Xenopus laevis [4] = assay: Anesthetic effect on Xenopus laevis tadpole assessed as loss of swimming reflex at 10 uM; format: functional, organism-based
Oocyte [5] = assay: Activity at rat GABA-A receptor alpha1beta2gamma2L expressed in Xenopus oocytes assessed as potentiation of GABA-induced chloride current at 0.1 uM by electrophysiological Method relative to control; format: cell-based; method in brief: as §2
Xenopus laevis [6] = assay: Anesthetic effect on Xenopus laevis tadpole assessed as loss of righting reflex; format: functional, organism-based; method in brief: as §1
Oocyte [7] = assay: Activity at rat GABA-A receptor alpha1beta2gamma2L expressed in Xenopus oocytes assessed as potentiation of GABA-induced chloride current at 1 uM by electrophysiological Method relative to control; format: cell-based; method in brief: as §2
Oocyte [8] = assay: Activity at rat GABA-A receptor alpha1beta2gamma2L expressed in Xenopus oocytes assessed as increase in chloride current at 10 uM by electrophysiological Method relative to GABA; format: cell-based
Method in brief: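 Direct gating measured without GABA. Current evoked by 10 µM steroid applied alone to oocytes expressing rat α1β2γ2L GABA-A receptors, expressed as a ratio to the current evoked by 2 µM GABA. Whole-cell recording. At least four oocytes per compound; mean ± SEM.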

Mus musculus [9] = assay: Anesthetic effect in mouse assessed as duration of loss of righting reflex at 8 mg/kg, iv; format: functional
Mus musculus [10] = assay: Anesthetic effect in mouse assessed as duration of loss of righting reflex at 16 mg/kg, iv; format: functional
Xenopus laevis [11] = assay: Anesthetic effect on Xenopus laevis tadpole assessed as loss of swimming reflex at 30 uM; format: functional, organism-based
Mus musculus [12] = assay: Anesthetic effect in mouse assessed as time taken for recovery of righting effect and walking at 16 mg/kg, iv; format: functional
Mus musculus [13] = assay: Anesthetic effect in mouse assessed as loss of righting reflex at 8 mg/kg, iv; format: functional, organism-based; design: dose 8 mg/kg
Mus musculus [14] = assay: Anesthetic effect in mouse assessed as immediate loss of righting reflex at 16 mg/kg, iv; format: functional, organism-based; design: dose 16 mg/kg

SMILES	EC50 (Xenopus laevis [1]) [µM]	Activity (Xenopus laevis [2])	fold change (FC) (Oocyte [3])	Activity (Xenopus laevis [4])	fold change (FC) (Oocyte [5])	EC50 (Xenopus laevis [6]) [µM]	fold change (FC) (Oocyte [7])	fold change (FC) (Oocyte [8])	Time (Mus musculus [9]) [min]	Time (Mus musculus [10]) [min]	Activity (Xenopus laevis [11])	Time (Mus musculus [12]) [min]	Activity (Mus musculus [13])	Activity (Mus musculus [14])
C/C(C#N)=C1/CC[C@H]2[C@@H]3CC[C@H]4C[C@H](O)CC[C@]4(C)[C@H]3C(=O)C[C@]12C	10	Active	1.53	inactive	0.9	2.09	0.86	0.05						
C[C@]12CC[C@@H](O)C[C@@H]1CC[C@H]1[C@@H]3CC[C@H](C=O)[C@@]3(C)CC(=O)[C@@H]12		Active		inactive		3.98								
C[C@]12CC[C@@H](O)C[C@@H]1CC[C@@H]1[C@@H]2C(=O)C[C@]2(C)/C(=C\C#N)CC[C@@H]12	5.48	Active		inactive					1.5	4				
C[C@]12CC[C@@H](O)C[C@@H]1CC[C@@H]1[C@@H]2C(=O)C[C@]2(C)/C(=C/C#N)CC[C@@H]12	17.3			Active		9.15					inactive			
CC(=O)[C@H]1CC[C@H]2[C@@H]3CC[C@H]4C[C@H](O)CC[C@]4(C)[C@H]3C(=O)C[C@]12C [ALFAXALONE]										4		1	inactive	Active
C[C@]12CC[C@@H](O)C[C@@H]1CC[C@H]1[C@@H]3CC[C@H](CC#N)[C@@]3(C)CC(=O)[C@@H]12		Active	4.67	inactive	0.91	3.58	1.13	0.01						
C/C(C#N)=C1\CC[C@H]2[C@@H]3CC[C@H]4C[C@H](O)CC[C@]4(C)[C@H]3C(=O)C[C@]12C	5.48	Active	5.02	inactive	0.9	2.71	1.52	0.04						
C[C@]12CC[C@@H](O)C[C@@H]1CC[C@@H]1[C@@H]2C(=O)C[C@]2(C)C(C=O)=CC[C@@H]12		Active		inactive		3.22								
